Assay results taken from ChEMBL document CHEMBL3046214, “Friedelane triterpenes from Celastrus vulcanicola as photosynthetic inhibitors” (J Agric Food Chem, 2010).
The source made the active and inactive calls. No cut-off for these calls is given here.

Legend:
Physalis ixocarpa [1] = test: Effect on biomass production in Physalis ixocarpa assessed as plant dry weight at 200 uM measured 14 days post compound application relative to untreated control; format: functional
Outline: (§1)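 Greenhouse-grown plants (pots, watered daily, 25 to 30 °C) of similar size, sprayed at 15 (P. ixocarpa) or 18 (L. perenne) days after emergence. Compound taken from a 20 mM DMSO stock into aqueous 0.05% w/v Tween-20; controls were sprayed with water containing the same DMSO and Tween-20. Plants harvested at ground level, oven-dried at 65 °C to constant weight, then weighed.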

[2] = molecular target: Photosystem II protein D1 (Spinacia oleracea) (UniProt P69560); test: Inhibition of uncoupled photosystem II electron transport and partial reactions in Spinacia oleracea (spinach) leaves assessed as electron transport rate from water to DCPIP at 50 uM measured per mg of chlorophyll relative to untreated control; design: scale not given: the % may be the effect or the level left
[3] = molecular target: Photosystem II protein D1 (Spinacia oleracea) (UniProt P69560); test: Inhibition of uncoupled photosystem II electron transport and partial reactions in Spinacia oleracea (spinach) leaves assessed as electron transport rate from water to DCBQ at 50 uM measured per mg of chlorophyll relative to untreated control; design: scale not given: the % may be the effect or the level left
Outline: (§2)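 Uncoupled PSII water-to-DCBQ rate: 3 mL of 100 mM sorbitol, 10 mM KCl, 5 mM MgCl2, 0.5 mM KCN, 15 mM tricine-KOH pH 8.0, with 100 μM DCBQ, 1 μM DBMIB, 6 mM NH4Cl and chloroplasts at 20 μg Chl/mL, illuminated 1 min. Rates are in μequiv e-/h mg Chl, percent of control, three replicates.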

[4] = molecular target: Photosystem II protein D1 (Spinacia oleracea) (UniProt P69560); test: Inhibition of uncoupled photosystem II electron transport and partial reactions in Spinacia oleracea (spinach) leaves assessed as electron transport rate from water to SiMo at 300 uM measured per mg of chlorophyll relative to untreated control; design: scale not given: the % may be the effect or the level left
Outline: (§3)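 Uncoupled partial PSII reaction from water to silicomolybdate, run in the PSII medium (sorbitol, KCl, MgCl2, KCN, 15 mM tricine-KOH pH 8.0, 6 mM NH4Cl, 20 μg Chl/mL, 1 min light). DCBQ/DBMIB were replaced by 200 μM SiMo plus 10 μM DCMU. Rates are in μequiv e-/h mg Chl, relative to control, three replicates.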

Lolium perenne [5] = test: Inhibition of photosynthetic efficiency in Lolium perenne (perennial ryegrass) at 100 uM measured 48 hr post compound application; format: functional, organism-based
Outline: (§4)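 Greenhouse L. perenne sprayed 18 days after emergence (20 mM DMSO stock diluted into 0.05% Tween-20; vehicle-sprayed controls). Leaves dark-adapted 15 min, then excited with 3000 μmol photons m-2 s-1 red light (650 nm) from three LEDs. OJIP transients recorded at room temperature with a Handy PEA. PI(abs) and other parameters are shown on radar plots normalized to control.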

[6] = molecular target: Photosystem II protein D1 (Spinacia oleracea) (UniProt P69560); test: Inhibition of uncoupled photosystem II electron transport and partial reactions in Spinacia oleracea (spinach) leaves assessed as electron transport rate from water to SiMo at 50 uM measured per mg of chlorophyll relative to untreated control; design: scale not given: the % may be the effect or the level left; outline: as §3
Lolium perenne [7] = test: Effect on biomass production in Lolium perenne (perennial ryegrass) assessed as plant dry weight at 200 uM measured 14 days post compound application relative to untreated control; format: functional; outline: as §1
[8] = molecular target: Photosystem II protein D1 (Spinacia oleracea) (UniProt P69560); test: Inhibition of uncoupled photosystem II electron transport and partial reactions in Spinacia oleracea (spinach) leaves assessed as electron transport rate from water to DCBQ at 200 uM measured per mg of chlorophyll relative to untreated control; design: scale not given: the % may be the effect or the level left; outline: as §2
Lolium perenne [9] = test: Effect on biomass production in Lolium perenne (perennial ryegrass) assessed as plant dry weight at 100 uM measured 14 days post compound application relative to untreated control; format: functional; outline: as §1
Lolium perenne [10] = test: Inhibition of photosynthetic efficiency in Lolium perenne (perennial ryegrass) at 100 uM measured 72 hr post compound application; format: functional; outline: as §4
Spinacia oleracea [11] = test: Inhibition of phosphorylating noncyclic electron transport from water to MV in Spinacia oleracea (spinach) leaves chloroplasts up to 300 uM using Clark type electrode system based method; format: functional
Outline: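 Clark-electrode measurement of water-to-MV electron flow in the basal medium (sorbitol, KCl, MgCl2, 0.5 mM KCN, 50 μM MV, 15 mM tricine-KOH pH 8.0; 20 μg Chl/mL; 1 min light), with 1 mM ADP and 3 mM KH2PO4 added.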

[12] = molecular target: Photosystem II protein D1 (Spinacia oleracea) (UniProt P69560); test: Inhibition of uncoupled photosystem II electron transport and partial reactions in Spinacia oleracea (spinach) leaves assessed as electron transport rate from water to DCPIP at 300 uM measured per mg of chlorophyll relative to untreated control; design: scale not given: the % may be the effect or the level left
Physalis ixocarpa [13] = test: Inhibition of photosynthetic efficiency in Physalis ixocarpa intact leaves assessed as loss of K-bands at 200 uM measured 72 hr post compound application; format: functional, organism-based
Outline: (§5)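 P. ixocarpa plants sprayed 15 days after emergence (greenhouse, 25-30 °C; 20 mM DMSO stock diluted into 0.05% Tween-20; vehicle-sprayed controls). Leaves dark-adapted 15 min, then excited with 650 nm red LED light at 3000 μmol photons m-2 s-1. Chl a OJIP transients recorded with a Handy PEA at room temperature. PI(abs) is normalized to control; K-, J- and I-bands come from variable fluorescence difference curves; five replicates.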

Spinacia oleracea [14] = test: Increase in Magnesium-transporting ATPase activity in Spinacia oleracea (spinach) leaves chloroplasts thylakoids at 300 uM
Outline: (§6)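 Spinach chloroplasts were isolated in 350 mM sorbitol, 5 mM ascorbate, 20 mM MES pH 6.5, centrifuged at 3000g for 60 s, washed, and resuspended in 35 mM HEPES pH 7.6. Light-triggered Mg2+-ATPase activity of thylakoid membranes was measured as released inorganic phosphate. Ammonium chloride served as positive control.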

Physalis ixocarpa [15] = test: Inhibition of photosynthetic efficiency in Physalis ixocarpa intact leaves assessed as effect on OJIP transients at 100 uM measured 24 hr post compound application; format: functional, organism-based; outline: as §5
Spinacia oleracea [16] = test: Increase in Magnesium-transporting ATPase activity in Spinacia oleracea (spinach) leaves chloroplasts thylakoids at 100 uM; outline: as §6
[17] = molecular target: Photosystem II protein D1 (Spinacia oleracea) (UniProt P69560); test: Inhibition of uncoupled photosystem II electron transport and partial reactions in Spinacia oleracea (spinach) leaves assessed as electron transport rate from water to DCPIP at 200 uM measured per mg of chlorophyll relative to untreated control; design: scale not given: the % may be the effect or the level left
Physalis ixocarpa [18] = test: Inhibition of photosynthetic efficiency in Physalis ixocarpa intact leaves assessed as reduction in PI(abs) level at 100 uM measured 72 hr post compound application; format: functional; outline: as §5
Spinacia oleracea [19] = test: Inhibition of basal electron transport from water to MV in Spinacia oleracea (spinach) leaves chloroplasts up to 300 uM using Clark type electrode system based method; format: functional, organism-based
[20] = molecular target: Photosystem II protein D1 (Spinacia oleracea) (UniProt P69560); test: Inhibition of uncoupled photosystem II electron transport and partial reactions in Spinacia oleracea (spinach) leaves assessed as electron transport rate from water to DCPIP at 100 uM measured per mg of chlorophyll relative to untreated control; design: scale not given: the % may be the effect or the level left
Spinacia oleracea [21] = test: Inhibition of uncoupled electron transport from water to MV in Spinacia oleracea (spinach) leaves chloroplasts up to 300 uM using Clark type electrode system based method; format: functional, organism-based
Outline: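 Water-to-MV electron transport measured with a Clark electrode in the basal medium (20 μg Chl/mL, 50 μM MV, 15 mM tricine-KOH pH 8.0, 1 min illumination), with 6 mM NH4Cl added as uncoupler.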

Physalis ixocarpa [22] = test: Effect on photosynthetic efficiency in Physalis ixocarpa intact leaves assessed as increase in PI(abs) level at 100 uM measured 72 hr post compound application; format: functional; conditions: in the assay text read “at 200 uM” for “at 100 uM”; outline: as §5
Spinacia oleracea [23] = test: Increase in Magnesium-transporting ATPase activity in Spinacia oleracea (spinach) leaves chloroplasts thylakoids at 200 uM; outline: as §6
[24] = molecular target: Photosystem II protein D1 (Spinacia oleracea) (UniProt P69560); test: Inhibition of uncoupled photosystem II electron transport and partial reactions in Spinacia oleracea (spinach) leaves assessed as electron transport rate from water to DCBQ at 100 uM measured per mg of chlorophyll relative to untreated control; design: scale not given: the % may be the effect or the level left; outline: as §2
Lolium perenne [25] = test: Inhibition of photosynthetic efficiency in Lolium perenne (perennial ryegrass) at 200 uM measured 24 to 72 hr post compound application; format: functional; outline: as §4
Physalis ixocarpa [26] = test: Inhibition of photosynthetic efficiency in Physalis ixocarpa intact leaves assessed as reduction in PI(abs) level at 100 uM measured 48 hr post compound application; format: functional; outline: as §5
Physalis ixocarpa [27] = test: Effect on biomass production in Physalis ixocarpa assessed as plant dry weight at 100 uM measured 14 days post compound application relative to untreated control; format: functional; outline: as §1
Physalis ixocarpa [28] = test: Inhibition of photosynthetic efficiency in Physalis ixocarpa intact leaves assessed as reduction in PI(abs) level at 200 uM measured 48 hr post compound application; format: functional; outline: as §5
Spinacia oleracea [29] = test: Inhibition of photophosphorylation in Spinacia oleracea (spinach) leaves chloroplasts by titrimetry; format: functional; conditions: read-out: I50
Outline: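 Intact spinach chloroplasts (20 μg Chl/mL) were osmotically broken in 3 mL of weakly buffered medium: 100 mM sorbitol, 10 mM KCl, 5 mM MgCl2, 0.5 mM KCN, 1 mM tricine-KOH pH 8.0, 50 μM MV and 1 mM ADP. ATP synthesis was taken from the medium alkalization rate in the linear part of illumination, calibrated by HCl back-titration, as μmol ATP (mg Chl)-1 h-1. I50 was obtained from concentration-activity plots; three replicates.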

Lolium perenne [30] = test: Inhibition of photosynthetic efficiency in Lolium perenne (perennial ryegrass) at 100 uM measured 24 hr post compound application; format: functional; outline: as §4
[31] = molecular target: Photosystem II protein D1 (Spinacia oleracea) (UniProt P69560); test: Inhibition of uncoupled photosystem II electron transport and partial reactions in Spinacia oleracea (spinach) leaves assessed as electron transport rate from water to SiMo at 100 uM measured per mg of chlorophyll relative to untreated control; design: scale not given: the % may be the effect or the level left; outline: as §3
Spinacia oleracea [32] = test: Effect on photosynthesis efficiency in Spinacia oleracea (spinach) leaves freshly lysed chloroplasts assessed as change in chlorophyll a fluorescence at 150 to 450 uM; format: functional
Outline: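 Freshly lysed spinach thylakoids (20 μg Chl) were placed on filter paper with a dot-blot apparatus and dipped in 3 mL basal electron transport medium without MV, containing compound. After 5 min dark adaptation, fluorescence was excited with 3000 μmol m-2 s-1 650 nm LED light (2 s pulse) at room temperature. Wt = (Ft−F0)/(FJ−F0), difference from control used for K-band; five replicates.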

[33] = molecular target: Photosystem II protein D1 (Spinacia oleracea) (UniProt P69560); test: Inhibition of uncoupled photosystem II electron transport and partial reactions in Spinacia oleracea (spinach) leaves assessed as electron transport rate from water to SiMo at 200 uM measured per mg of chlorophyll relative to untreated control; design: scale not given: the % may be the effect or the level left; outline: as §3
[34] = molecular target: Photosystem II protein D1 (Spinacia oleracea) (UniProt P69560); test: Inhibition of uncoupled photosystem II electron transport and partial reactions in Spinacia oleracea (spinach) leaves assessed as electron transport rate from water to DCBQ at 300 uM measured per mg of chlorophyll relative to untreated control; design: scale not given: the % may be the effect or the level left; outline: as §2

Activity [2]: 105%
Activity [3]: 89%
Activity [4]: 0%
Activity [6]: 60%
Activity [8]: 50%
Activity [12]: 100%
Activity (Spinacia oleracea [14]): 126%
Activity (Spinacia oleracea [16]): 110%
Activity [17]: 95%
Activity [20]: 108%
Activity (Spinacia oleracea [23]): 116%
Activity [24]: 68%
IC50 (Spinacia oleracea [29]): 124 µM
Activity [31]: 20%
Activity [33]: 10%
Activity [34]: 44%
SMILES: C[C@H]1C(=O)CC[C@@H]2[C@]1(C)CC[C@H]1[C@@]2(C)CC[C@@]2(C)[C@@H]3CC(C)(C)CC[C@]3(CO)CC[C@]12C [CANOPHYLLOL]
Activity (Physalis ixocarpa [1]): 99%
inhibition (Lolium perenne [5]): inactive
Activity (Lolium perenne [7]): 140.3%
Activity (Lolium perenne [9]): 117.1%
inhibition at 100 µM (Lolium perenne [10]): 15%
inhibition (Spinacia oleracea [11]): Active
inhibition (Physalis ixocarpa [13]): Active
inhibition (Physalis ixocarpa [15]): inactive
inhibition at 100 µM (Physalis ixocarpa [18]): 25%
inhibition (Spinacia oleracea [19]): Active
inhibition (Spinacia oleracea [21]): Active
Activity (Physalis ixocarpa [22]): 10%
inhibition (Lolium perenne [25]): inactive
inhibition at 100 µM (Physalis ixocarpa [26]): 10%
Activity (Physalis ixocarpa [27]): 81.5%
inhibition at 200 µM (Physalis ixocarpa [28]): 10%
inhibition at 100 µM (Lolium perenne [30]): 50%
Activity (Spinacia oleracea [32]): Active
